Test results published in ChEMBL document CHEMBL1148692, “Synthesis, antiviral and antitumor activity of 2-substituted-5-amidino-benzimidazoles” (Bioorg Med Chem, 2007).
pEC50, pIC50: −log10 of the molar value. The source made the active and inactive calls. No cut-off for these calls is given here.

Columns and labels:
Coxsackievirus B5 = assay: Antiviral activity against Coxsackievirus B5 in GMK cells by MTT assay; format: functional, organism-based; conditions: Enterovirus B
Summary of the method: (§1)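 GMK monolayers were seeded at 10⁵ cells/mL and grown in DMEM with 10% FBS. Compound dilutions from 10⁻⁴ to 10⁻¹⁰ M were added to one-day-old confluent cells, immediately followed by virus at 10 CCID50 in DMEM with 2% serum. Cell lysis was followed microscopically at 24 h and quantified by MTT, as % CPE inhibition versus infected wells without compound. EC50 is the mean of at least two independent MTT experiments.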

[1] = Growth inhibition of human WI38 cells by MTT assay; format: cell-based; conditions: WI-38
Summary of the method: (§2)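 Cells were kept as monolayers in DMEM with 10% FBS, 2 mM glutamine and antibiotics at 37 °C under 5% CO₂, and seeded at 1–3 × 10⁴ cells/mL. They were exposed for 72 h to five 10-fold dilutions (10⁻⁸–10⁻⁴ M), with DMSO solvent controls. Growth was read by MTT at 570 nm and expressed as percentage growth relative to time-zero and untreated controls. IC50 was obtained by linear regression from quadruplicates in three experiments.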

MCF7 = assay: Growth inhibition of human MCF7 cells by MTT assay; format: functional, cell-based; summary of the method: as §2
HeLa = assay: Growth inhibition of human HeLa cells by MTT assay; format: functional, cell-based; summary of the method: as §2
SW-620 = assay: Growth inhibition of human SW620 cells by MTT assay; format: functional, cell-based; summary of the method: as §2
NCI-H460 = assay: Growth inhibition of human H460 cells by MTT assay; format: functional, cell-based; summary of the method: as §2
Human alphaherpesvirus 1 = assay: Antiviral activity against Herpesvirus 1 in HeLa cells by MTT assay; format: functional, organism-based; conditions: in the assay text read “by optical evaluation of CPE” for “by MTT assay”; for pEC50: Human alphaherpesvirus 1, HeLa
Summary of the method: (§3)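 HeLa monolayers were seeded at 10⁵ cells/mL and grown in DMEM with 10% FBS. Compounds were serially diluted from 10⁻⁴ to 10⁻¹⁰ M and added to one-day-old confluent monolayers, which were then immediately infected at 10 CCID50 in DMEM with 2% serum. Cytopathic effect was scored by optical microscopy at 48 h and compared with untreated infected wells. EC50 is the mean of at least three independent evaluations.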

Human adenovirus 5 = assay: Antiviral activity against Adenovirus 5 in HeLa cells by MTT assay; format: functional, organism-based; conditions: in the assay text read “by optical evaluation of CPE” for “by MTT assay”; for pEC50: Human mastadenovirus C; summary of the method: as §3
MIA PaCa-2 = assay: Growth inhibition of human MiaPaCa2 cells by MTT assay; format: functional, cell-based; summary of the method: as §2
Human echovirus 7 = assay: Antiviral activity against Echovirus 7 in GMK cells by MTT assay; format: functional, cell-based, Echovirus E7; conditions: Enterovirus B; summary of the method: as §1

| Structure (SMILES) | pEC50 (Coxsackievirus B5) | pIC50 [1] | pIC50 (MCF7) | pIC50 (HeLa) | pIC50 (SW-620) | pIC50 (NCI-H460) | pEC50 (Human alphaherpesvirus 1) | Activity (Human adenovirus 5) | pIC50 (MIA PaCa-2) | pEC50 (Human echovirus 7) | Activity (Human alphaherpesvirus 1) | pEC50 (Human adenovirus 5) |
| --- | --- | --- | --- | --- | --- | --- | --- | --- | --- | --- | --- | --- |
| c1ncc(-c2nc3cc(C4=NCCN4)ccc3[nH]2)[nH]1 | < 4.00 | < 4.00 | ≤ 4.00 | < 4.00 | < 4.00 | < 4.00 | < 4.00 | inactive | < 4.00 | < 4.00 | – | – |
| COc1cc([C@@H]2c3cc4c(cc3[C@@H](O[C@@H]3O[C@@H]5CO[C@@H](C)O[C@H]5[C@H](O)[C@H]3O)[C@H]3COC(=O)[C@H]23)OCO4)cc(OC)c1O [ETOPOSIDE] | – | – | – | 5.54 | – | 6.70 | – | – | – | – | – | – |
| N=C(N)c1ccc2[nH]c(-c3cnc[nH]3)nc2c1 | < 4.00 | < 4.00 | 5.14 | < 4.00 | < 4.00 | < 4.00 | – | inactive | 4.47 | < 4.00 | inactive | – |
| Cn1cccc1-c1nc2cc(C3=NCCN3)ccc2[nH]1 | < 4.00 | 4.81 | 5.30 | 4.70 | 4.82 | 4.42 | 4.55 | – | 4.94 | < 4.00 | – | < 4.00 |
| CC(C)NC(=N)c1ccc2[nH]c(-c3ccccn3)nc2c1 | 5.57 | 4.69 | 4.30 | < 4.00 | < 4.00 | < 4.00 | < 4.00 | – | 4.10 | 6.48 | – | 4.82 |
| CC(C)NC(=N)c1ccc2[nH]c(-c3cccn3C)nc2c1 | < 4.00 | < 4.00 | 4.70 | < 4.00 | < 4.00 | < 4.00 | – | inactive | < 4.00 | 4.63 | inactive | – |
| CC(C)NC(=N)c1ccc2[nH]c(-c3cnc[nH]3)nc2c1 | < 4.00 | < 4.00 | 4.59 | < 4.00 | < 4.00 | < 4.00 | < 4.00 | inactive | < 4.00 | < 4.00 | – | – |
| N=C(N)c1ccc2[nH]c(-c3ccccn3)nc2c1 | 5.77 | 4.23 | ≤ 4.00 | 4.09 | < 4.00 | < 4.00 | < 4.00 | – | < 4.00 | 5.49 | – | < 4.00 |
| Cn1cccc1-c1nc2cc(C(=N)N)ccc2[nH]1 | 5.46 | < 4.00 | 4.92 | 4.15 | 4.08 | < 4.00 | 4.52 | – | < 4.00 | 5.30 | – | 5.23 |
| c1ccc(-c2nc3cc(C4=NCCN4)ccc3[nH]2)nc1 | 5.37 | 4.92 | 4.92 | 4.80 | 4.72 | 4.65 | 4.25 | – | 4.80 | 6.20 | – | < 4.00 |
